Assay results of several laboratories.
Each line is one published result; the experiments were not run side by side.
Cell line: HepG2
Read-out: cell growth or viability

`COc1cccc2c1C(=O)c1c(O)c3c(c(O)c1C2=O)C[C@@](O)(C(=O)CO)C[C@@H]3O[C@H]1C[C@H](N)[C@H](O)[C@H](C)O1` has an IC50 of 0.48 µM (MTT; 75 h).
For `O=C1CS/C(=N\c2ccc(F)cc2O)N1c1nnc(-c2ccc(C(F)(F)F)cc2/N=C2\SCC(=O)N2c2ccc(F)cc2O)s1`, the IC50 was 19.5 µM (MTT).
`COc1cccc2c1C(=O)c1c(O)c3c(c(O)c1C2=O)C[C@@](O)(C(=O)CO)C[C@@H]3O[C@H]1C[C@H](N)[C@H](O)[C@H](C)O1` has an IC50 of 0.06 µM.
`CC(=O)O[C@@H]1[C@@H](OC(C)=O)[C@H](OC(C)=O)CO[C@H]1n1cc(Cn2c(C(C)=O)nc3ccccc32)nn1` gave an IC50 of 1.65 µM (LDH; 48 h).
For `COc1ccc(-c2oc3ccc(O)c(CN4CCCCC4)c3c2C(=O)NCc2cn(Cc3ccccc3)nn2)cc1`, the IC50 was 116 µM (resazurin; 18 h).
With `O=C1CSC(=Nc2cc(C(F)(F)F)ccc2-c2nnc(N3C(=O)CSC3=Nc3ccc([N+](=O)[O-])cc3)s2)N1c1ccc([N+](=O)[O-])cc1` the IC50 was 73.1 µM (MTT).
The IC50 of `O=C(/C=C/c1ccc(F)cc1)c1nc2ccccc2n1Cc1cn([C@@H]2O[C@H](CO)[C@H](O)[C@H](O)[C@H]2O)nn1` is reported as 1.64 µM (LDH; 48 h).
`FC(F)(F)CN1CC(n2cc(Oc3ccn4nc(Cl)cc4n3)cn2)C1` has an IC50 of > 512 µM.
`CC1=CC(=O)c2ccccc2C1=O` has an IC50 of 9.25 µM (MTT).
`CC(=O)OC[C@H]1O[C@@H](n2cc(Cn3c(C(=O)/C=C/c4ccc(F)cc4)nc4ccccc43)nn2)[C@H](OC(C)=O)[C@@H](OC(C)=O)[C@H]1OC(C)=O` gave an IC50 of 1.61 µM (LDH; 48 h).
For `O=C1CS/C(=N\c2ccccc2O)N1c1nnc(-c2ccc(C(F)(F)F)cc2/N=C2\SCC(=O)N2c2ccccc2O)s1`, the IC50 was 31.1 µM (MTT).
With `Fc1ccc2c(-c3nnc(Cc4ccccc4)s3)nn(Cc3ccccc3)c2c1` the IC50 was 29.1 µM (48 h).
With `Cc1cccc([N+](=O)[O-])c1N=C1SCC(=O)N1c1nnc(-c2ccc(C(F)(F)F)cc2N=C2SCC(=O)N2c2c(C)cccc2[N+](=O)[O-])s1` the IC50 was 50.1 µM (MTT).
The IC50 of `FC(F)(F)c1ccc(-c2noc(-c3nn(Cc4ccc(Cl)cc4Cl)c4ccccc34)n2)cc1` is reported as 251 µM (48 h).
`O=C1CS/C(=N\c2ccccc2Cl)N1c1nnc(-c2ccc(C(F)(F)F)cc2/N=C2\SCC(=O)N2c2ccccc2Cl)s1` gave an IC50 of 55.5 µM (MTT).
`CN(C)C1CCc2[nH]c3c(C(N)=O)ccc(-c4ccccc4Cl)c3c2C1` (stereo not drawn) gave an IC50 of 0.26 µM.
`Fc1ccc2c(-c3ncc(-c4ccccc4)o3)nn(Cc3ccccc3)c2c1` has an IC50 of 39.9 µM (48 h).
For `CC(=O)c1nc2ccccc2n1Cc1cn([C@@H]2O[C@H](CO)[C@H](O)[C@H](O)[C@H]2O)nn1`, the IC50 was 1.67 µM (LDH; 48 h).
`Cc1c2c(nn1C)CSCc1cc(n(C)n1)CSc1cc(c3ccccc3c1)OCCCc1c(C(=O)O)n(C)c3c-2c(Cl)ccc13` gave an IC50 of 50 µM (CCK-8).
`COc1ccc(N(Cc2nc(-c3ccc(F)cc3)cs2)C(=O)CCCCCC(=O)NO)cc1` has an IC50 of 0.97 µM (MTT; 72 h).
`COc1cccc(N=C2SCC(=O)N2c2nnc(-c3ccc(C(F)(F)F)cc3N=C3SCC(=O)N3c3cccc(OC)c3)s2)c1` gave an IC50 of 80.1 µM (MTT).
For `CCCNC(=S)N/N=C/c1cccc2cc3ccccc3nc12`, the IC50 was > 50 µM (MTT; 48 h).
The IC50 of `c1ccc(Cn2nc(-c3nc(-c4ccccc4)n[nH]3)c3ccccc32)cc1` is reported as 60.8 µM (48 h).
`CC(C)(C)[C@H](NC(=O)/C=C/c1ccc(OP(=O)(O)O)cc1)C(=O)N1CCC[C@H]1C(=O)N(c1ccccc1)c1ccc(I)cc1` has an IC50 of 2.23 µM (CCK-8).
For `c1ccc(Cn2nc(-c3ncc(-c4ccccc4)s3)c3ccccc32)cc1`, the IC50 was 27.7 µM (48 h).
The IC50 of `CC(=O)O[C@@H]1[C@@H](OC(C)=O)[C@H](OC(C)=O)CO[C@H]1n1cc(Cn2c(C(=O)/C=C/c3ccc(F)cc3)nc3ccccc32)nn1` is reported as 1.67 µM (LDH; 48 h).
`Clc1ccc(Cn2nc(-c3ncc(-c4ccccc4)s3)c3ccccc32)c(Cl)c1` gave an IC50 of 129 µM (48 h).
For `CCOC(=O)c1c(-c2ccc(OC)cc2)oc2ccc(OCc3cn(Cc4ccccc4)nn3)c(CN3CCCCC3)c12`, the IC50 was 70.5 µM (resazurin; 18 h).
For `Clc1ccc(Cn2nc(-c3nc(-c4ccccc4)no3)c3ccccc32)c(Cl)c1`, the IC50 was 59.9 µM (48 h).
`CC(C)[C@@H](C)NC(=O)c1cc(-c2cc3ccccc3n2C)cc(C(=O)NCCc2ccccn2)n1` has an IC50 of 12.7 µM (CCK-8).
With `CN1CCC(NC2CCc3[nH]c4c(C(N)=O)ccc(-c5ccccc5Cl)c4c3C2)CC1` (stereo not drawn) the IC50 was 0.0202 µM (96 h).
`O=C1CS/C(=N\c2cc(C(F)(F)F)ccc2-c2nnc(N3C(=O)CS/C3=N\c3ccc(-c4ccccc4)cc3)s2)N1c1ccc(-c2ccccc2)cc1` gave an IC50 of 87.7 µM (MTT).
`N=C(CC(O)c1cc2c(F)cc(F)cc2c2cc(C(F)(F)F)ccc12)Nc1ccc(Br)cc1` (stereo not drawn) gave an IC50 of 9.7 µM (neutral red; 24 h).
The IC50 of `O=C(O)c1nn(Cc2ccc(Cl)cc2Cl)c2ccccc12` is reported as 74.7 µM (48 h).
For `COc1ccc(N(Cc2csc(-c3ccccc3)n2)C(=O)CCCCCC(=O)NO)cc1`, the IC50 was 0.12 µM (MTT; 72 h).
`COc1ccc(NC(=S)N/N=C/c2cccc3cc4ccccc4nc23)cc1` gave an IC50 of > 50 µM (MTT; 48 h).
The IC50 of `O=C1CS/C(=N\c2cc(C(F)(F)F)ccc2-c2nnc(N3C(=O)CS/C3=N\c3ccc(Cl)cc3)s2)N1c1ccc(Cl)cc1` is reported as 48.1 µM (MTT).
With `CCN(CC)CCNC(=O)c1c(C)[nH]c(/C=C2\C(=O)Nc3ccc(F)cc32)c1C` the IC50 was 1.35 µM (SRB).
With `O=[N+]([O-])c1ccc(NC(=S)N/N=C/c2cccc3cc4ccccc4nc23)cc1` the IC50 was > 50 µM (MTT; 48 h).
With `C#Cc1cccc(Nc2ncnc3cc(OCCOC)c(OCCOC)cc23)c1` the IC50 was 2.07 µM (LDH; 48 h).
With `Fc1ccc(NC(=S)N/N=C/c2cccc3cc4ccccc4nc23)cc1` the IC50 was > 50 µM (MTT; 48 h).
With `COc1ccc(C[C@H](N)C(=O)N[C@H]2[C@@H](O)[C@H](n3cnc4c(N(C)C)ncnc43)O[C@@H]2CO)cc1` the IC50 was 1.25 µM (resazurin; 72 h).
